SIAE primary – blocks human sialic acid acetylesterase; Q9HAT2; SIAE FP-Rh probe binding, fluorescence polarization; inhibition, % at 9.66 µM; actives 0.69% (n = 370,000);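 active = inhibition above a cutoff: mean of compounds within the control limits plus 3 SD of those, cut at about 17% in these data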;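 also: 0% = plate median of compound wells and 100% = probe without SIAE protein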
TCR CD3 inh – inhibitors of human TCR-CD3 interaction; TAMRA-labeled TCR probe fluorescence, biochemical; inhibition, % at 9.4 µM; actives 0.37% (n = 360,000); AID 651800; in the data active = inhibition above about 19%;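 also: recombinant mutant TCR 2C K166C tagged with TAMRA read by polarization; 0% = receptor in buffer alone and 100% = receptor with positive control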
Tn6 DDE FP – inhibitors of Tn6 peptide binding to human fibrin DD(E); P02675; Fibrin DD(E) TRITC-Tn6 fluorescence polarization displacement; inhibition, % at 8.3 µM; actives 0.21% (n = 370,000); AID 720509;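 active = inhibition above a per-campaign cutoff: mean of compounds within control limits plus 3 SD, cut at about 15% in these data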;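 also: 0% = median of all compound wells on the plate and 100% = blocking peptide control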
mABHD4 FP – inhibits mouse alpha/beta hydrolase domain 4; purified mABHD4, FP-Rh probe fluorescence polarization; inhibition, % at 8.92 µM; actives 0.54% (n = 370,000); AID 720543;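 active = inhibition exceeding the mean over every tested compound plus 3 SD, cut at about 30% in these data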;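 also: 0% = plate median of compound wells and 100% = S159A mutant with DMSO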
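Assay system: Wild-type mouse ABHD4 protein | Medium: HEPES pH 7.0 buffer, 150 mM NaCl, 0.01% Pluronic F-127 | Incubation: Enzyme–compound pre-incubation 45 min, then probe 60 min, both 25 °C | Technique: Fluorescence polarization with parallel and perpendicular emission, 525/598 nm | Evaluation: % inhibition of FP-Rh probe binding versus controls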
HTRA1 inhibitor – HTRA1 (human) protease inhibition. AID 504803. recombinant HTRA1, FP-rhodamine activity-based probe, fluorescence polarization. actives 0.5% (n = 340,000). inhibition, % at 5.96 µM; in the data active = inhibition above about 36%;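 also: 0% = enzyme with DMSO and 100% = wells lacking enzyme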
Target sequence (Q92743 whole entry, looked up): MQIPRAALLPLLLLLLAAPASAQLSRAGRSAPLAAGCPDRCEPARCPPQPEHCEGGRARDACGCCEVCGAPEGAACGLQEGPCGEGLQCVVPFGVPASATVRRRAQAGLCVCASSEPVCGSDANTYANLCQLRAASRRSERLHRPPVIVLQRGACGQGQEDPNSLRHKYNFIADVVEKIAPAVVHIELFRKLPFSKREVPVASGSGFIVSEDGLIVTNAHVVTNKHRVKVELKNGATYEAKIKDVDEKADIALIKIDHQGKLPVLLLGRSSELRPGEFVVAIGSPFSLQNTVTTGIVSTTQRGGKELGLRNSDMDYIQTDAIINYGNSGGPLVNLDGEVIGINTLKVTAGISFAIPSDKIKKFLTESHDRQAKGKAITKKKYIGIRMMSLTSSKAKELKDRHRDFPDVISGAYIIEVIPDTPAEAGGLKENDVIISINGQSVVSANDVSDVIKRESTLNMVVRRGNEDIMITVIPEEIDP
DDE Tn7 FP inh – disrupts Tn7 cyclic peptide binding to fibrin D-Dimer-E complex; FP displacement of FITC-Tn7 peptide from fibrin DD(E); 0% = median of compound wells per plate; P02675; inhibition, % at 8.3 µM; AID 720508; actives 0.13% (n = 370,000);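 active = inhibition above the mean of compounds falling within the control limits plus 3 SD of them, cut at about 14% in these data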;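 also: 0% = plate median of compound wells and 100% = 10 µM Aha-Tn7 peptide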
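Test system – human fibrin DD(E) · Times – 10 min preincubation, 3 h with tracer, room temperature · Detection – fluorescence polarization of the labelled Tn7 tracer · Measure – percent inhibition normalized to high-control wells · Benchmarks – high control wells with 10 µM unlabelled Aha-Tn7 peptide (full inhibition) · Repeats – singlicate testing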
SIAE inh conf – human SIAE inhibition, confirmation; shares compounds with SIAE primary; SIAE FP-Rh activity-based probe, fluorescence polarization; inhibition, % at 9.66 µM; actives 13% (n = 2,300); AID 1117263;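 active = mean inhibition of the replicates above the hit cutoff set in the primary screen, cut at about 17% in these data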;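 also: 0% = SIAE with DMSO and probe and 100% = probe without SIAE; inhibitors lower polarization as more probe stays unbound to SIAE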
* = called active by the depositor; x = not tested or not shown; + = active, no number. The list is not random: actives were taken first. Their share in the collection is about 1.8%.

SMILES	SIAE primary	TCR CD3 inh	Tn6 DDE FP	mABHD4 FP	HTRA1 inhibitor	DDE Tn7 FP inh	SIAE inh conf
CCS(=O)(=O)NCc1ccc2c(c1)cc(C)n2C	-5.0	13.1	7.1	-2.4	21.8	0.7	x
NC(=O)c1ncn([C@@H]2O[C@H](C(=O)N3CCCN(Cc4ccccc4F)CC3)[C@@H](O)[C@H]2O)n1	80.5*	5.8	1.5	-0.1	x	-3.7	87.8*
COc1ccc(/C=C/C(=O)Nc2ccc(N3CCOCC3)cc2)cc1	-2.0	5.3	-5.6	7.1	-0.8	-1.5	x
COc1ccc2[nH]c(=O)cc(C(=O)O)c2c1	7.3	4.5	-1.5	6.6	3.2	-8.4	x
COc1cc(CCC(=O)NCCc2ccc(F)cc2)cc(OC)c1OC	18.4*	-1.6	-4.8	-3.3	-4.1	7.4	-11.6
C=CCNC(=O)C(=O)Nc1cc2c3c(c1)CCC(=O)N3CCC2	9.1	0.9	-3.5	1.9	3.5	-3.6	x
O=C(Cn1cnc2ccccc2c1=O)NC1CCS(=O)(=O)C1 (stereo not drawn)	1.4	-2.8	-3.1	-4.9	-1.9	1.8	x
CSc1nnc(C)c(/C=C/NOCc2ccc(Cl)cc2)n1	18.5*	8.2	-7.2	5.0	-2.5	0.4	0.1
Cc1ccc(C)c(NC(=S)NCc2ccc3c(c2)OCO3)c1	18.0*	8.0	2.0	0.0	-0.5	-1.3	-2.4
O=C(NC(Cc1ccccc1)C(=O)O)/C(=C/c1ccc(Cl)cc1)NC(=O)c1ccccc1 (stereo not drawn)	17.2*	2.9	-0.9	-5.4	-4.9	-2.7	1.4
COc1ccccc1Nc1nnc(SCC(=O)NC2CC2)s1	17.5*	1.2	7.1	4.8	8.1	1.1	2.3
COc1c(C)cc(C(O)c2ncc(-c3ccc(Cl)cc3)[nH]2)cc1C (stereo not drawn)	-10.2	-7.4	-4.5	-11.8	x	1.4	x
O=Nc1c(-c2cccc([N+](=O)[O-])c2)nc2ncccn12	18.0*	1.4	-0.1	0.6	x	1.3	6.5
O=C1CCCC2=C1C(c1ccccc1)CC(=O)N2c1ccccc1 (stereo not drawn)	1.0	3.6	-3.5	-6.0	-0.5	-1.8	x
Cc1ccc(OC(=O)CCNC(=O)c2ccccc2Cl)c(Br)c1	-3.7	-2.4	2.5	-3.6	25.0	-4.8	x
Cc1nc(C)c(-c2csc(Nc3cccc(O)c3)n2)s1	1.5	-4.5	-3.0	12.4	-1.5	1.6	x
COc1cccc(NC(=O)N2CCCC2)c1	18.5*	6.8	2.6	-0.3	3.6	-4.1	1.0
CCn1c2ccccc2c2cc(NC(=O)COC(=O)c3ccc(O)cc3)ccc21	17.1*	5.7	-12.1	-5.4	-6.4	-1.9	-9.7
CC(=O)Nc1ccc(OCC(O)Cn2c(C)nc3ccccc32)cc1 (stereo not drawn)	18.6*	3.5	-6.4	-2.0	3.0	2.6	-5.3
CN(C(=O)c1cc(COc2ccc(F)cc2Cl)on1)C1CCOC1 (stereo not drawn)	6.3	-5.7	1.7	0.0	0.4	-5.3	x
CCOC(=O)c1ccc(NC(=O)Nc2ccc(OC)c(OC)c2)cc1	15.5	4.0	-8.5	13.4	4.2	1.9	x
CCOc1cc(-c2nc(-c3ccccc3)c(-c3cc([N+](=O)[O-])ccc3C)[nH]2)ccc1O	24.4*	-7.4	-4.3	13.4	9.7	-1.3	6.5
CS(=O)(=O)N(CC(=O)N1CCN(Cc2ccccc2)CC1)c1ccccc1Br	19.1*	-2.9	8.2	4.4	5.1	3.6	5.5
CCC(=O)N(Cc1ccco1)c1nc(-c2ccc(OC)cc2)cs1	7.5	6.3	4.1	1.5	-1.9	-11.1	x
Cc1ccc(NC(=O)CCN2CC(C)OC(C)C2)cc1 (stereo not drawn)	-0.3	-6.6	2.7	1.0	1.5	1.3	x
SMILES	SIAE primary	TCR CD3 inh	Tn6 DDE FP	mABHD4 FP	HTRA1 inhibitor	DDE Tn7 FP inh	SIAE inh conf
CCN(CC(=O)NCc1ccc(Cl)cc1)C(=O)CCC(=O)c1ccc(F)cc1	20.3*	1.4	-1.8	2.5	-4.0	6.5	-2.5
CC(NC(=O)c1ccccc1)c1nnc(SCC(=O)NC2CCCC2)n1C (stereo not drawn)	-0.6	5.5	-1.5	7.6	11.1	7.7	x
COc1ccc(S(=O)(=O)Nc2ccc(Cl)cn2)cc1	-7.1	0.2	1.1	1.7	3.9	-0.1	x
CCOc1ccc(/C=C2/SC(=O)NC2=S)cc1	+	1.8	6.1	-1.1	-8.0	3.9	-10.6
CCOc1ccc(NC(=O)CSc2nc3ccccc3nc2N2CCOCC2)cc1	-3.5	-13.1	-5.7	2.5	-6.1	1.1	x
OCCNc1c2ccccc2nc2c(F)c(F)c(F)c(F)c12	-0.3	8.5	-9.2	7.0	0.1	7.3	x
S=C(NC1CCCC1)N1CCN(C/C=C/c2ccccc2)CC1	-1.9	-2.7	-0.1	3.9	-1.5	-0.2	x
Nc1ncnc(N)c1N=Nc1ccccc1	-0.3	6.9	5.4	0.2	0.0	-3.5	x
Cc1onc(-c2ccccc2Cl)c1C(=O)Nc1ccc(N2CCOCC2)cc1	17.1*	-4.5	-3.8	10.6	-0.7	6.7	1.5
COc1ccc(CCNCc2cc3ccc(C)cc3[nH]c2=O)cc1OC	1.8	1.9	2.3	-2.8	-8.4	2.3	x
Cc1ccc(S(=O)(=O)N2CCCC2CNC(=O)c2ccccc2)cc1 (stereo not drawn)	21.6*	6.9	-2.6	5.6	-3.7	-5.0	2.7
CCOC(=O)c1c(CN2CCCCC2)n(C)c2cc(Br)c(O)c(CN(C)C)c12	x	x	x	x	-4.3	x	x
C=C/C(C)=C/C[C@H]1C(=C)CCC2[C@](C)(C(=O)O)CCC[C@@]21C (stereo partly drawn)	x	x	x	x	-7.7	x	x
C[C@@H](C(=O)N=c1sc2ccccc2n1C)N1C(=O)C2CC=CCC2C1=O (stereo partly drawn)	0.1	3.6	0.2	6.2	-2.2	4.5	x
S=C(Nc1ccc2nsnc2c1)NC1CCCCC1	18.6*	-0.8	5.0	-5.0	1.2	4.2	2.4
COc1ccc(CN(CCN(C)C)c2ccccn2)cc1	-2.1	-1.9	0.8	-1.7	2.2	3.8	x
NS(=O)(=O)c1ccc(NC(=S)NCCc2ccccc2)cc1	6.4	8.3	-0.9	-0.1	-4.3	-4.1	x
COc1ccc2[nH]c(C)c(CCNC(=S)Nc3cccc(C)c3C)c2c1	17.7*	1.4	-8.5	1.1	-2.5	5.4	0.1
Cn1c(=O)c2c(SCC(=O)Nc3ccccc3F)nc(C3CC3)nc2n(C)c1=O	0.9	2.3	-4.3	-9.2	7.2	-0.1	x
Nc1ncnc2c1ncn2[C@@H]1O[C@H](C(=O)N[C@@H](CO)c2ccccc2)[C@@H](O)[C@H]1O	17.3*	7.6	1.2	-2.4	x	0.4	19.4*

Assay outcomes (PubChem BioAssay)
